One series addresses T1, DfrB4 (Escherichia coli, UniProt Q8VNN1).
T1 sequence (Q8VNN1 1-78): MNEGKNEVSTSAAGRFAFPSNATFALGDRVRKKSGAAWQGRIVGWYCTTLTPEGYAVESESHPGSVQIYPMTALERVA
Put plainly: DfrB4 inhibition, kinetic assay. Format: biochemical.

For another series, the target named is T2, hDfr (Homo sapiens, UniProt P00374).
T2 sequence (P00374 1-187): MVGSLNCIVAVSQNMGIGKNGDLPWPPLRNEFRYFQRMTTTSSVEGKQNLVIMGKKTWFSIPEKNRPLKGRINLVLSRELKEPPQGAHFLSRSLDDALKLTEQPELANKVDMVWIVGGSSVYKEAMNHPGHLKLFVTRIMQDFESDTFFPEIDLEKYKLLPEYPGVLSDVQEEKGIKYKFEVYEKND
Put plainly: human Dfr inhibition, kinetic assay. Format: biochemical. The following applies: for inhibition of hDfr (in words): selectivity. The procedure, abridged:
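His6-tagged human Dfr, purified by nickel affinity (stepwise imidazole in 0.1 M potassium phosphate, pH 8.0), then gel filtration in 0.1 M potassium phosphate, pH 7.5. Protein quantified by Bio-Rad assay. Kinetic assay at pH 7. Test compound tested up to the highest concentration that absorbance and precipitation allowed. IC50 determined per earlier method, with Ki calculated from IC50.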

Series [1] concerns the target T3, DfrB1 (Escherichia coli, UniProt P00383).
T3 sequence (P00383 1-78): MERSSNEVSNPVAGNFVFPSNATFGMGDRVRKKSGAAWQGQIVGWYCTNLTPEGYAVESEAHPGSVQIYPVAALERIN
Put plainly: DfrB1 inhibition, spectrophotometric kinetic assay. Particulars: for IC50: DfrB1 IC50, pH 7; for inhibition of DfrB1 (in words): at the highest concentration that could be assayed; for fold change of DfrB1 Ki relative to 1: greater Ki / weaker than 1; for Hill coefficient: DfrB1 inhibition, Hill plot. It is filed as biochemical.

The nature of series [2]: Solubility limit in assay medium. It is filed as physicochemical. The following applies: 10% DMSO, aqueous with cosolvent or surfactant or cyclodextrin.
A further series concerns the target apo-DfrB1. The following applies: read-out: Kd1; binding on the apo-DfrB1; cited from earlier work.
Series [3] addresses T3, DfrB1. Particulars: DfrB1 substrate KM; cited from earlier work.
A further series concerns E. coli expressing DfrB4. Particulars: highest TMP concentration dissolved in the medium, 600 μg/mL; cited from earlier work.

The structures appear in SMILES notation. Bounds are passed on as bounds.

As usually defined, the Ki is the equilibrium dissociation constant of an inhibitor or competing ligand from its target. Higher therefore signals lower affinity. Broadly, the IC50 is the concentration that gives 50% inhibition. A higher IC50 goes with a need for much substance. One may read the solubility as the concentration that dissolves in the medium under given conditions. Read a low solubility as little dissolved substance. As usually defined, the Hill coefficient is the slope factor of the fitted curve. As usually defined, the Km is the concentration of substrate that gives half-maximal velocity.

With `O=C(O)c1ccc2[nH]c(-c3ccc(OCCC(O)COc4ccc(-c5nc6cc(C(=O)O)ccc6[nH]5)cc4)cc3)nc2c1` (stereo not shown) [Compound 3], the values for the inhibitory constant (Ki) on DfrB4 and on DfrB1 [1] were 3.9 ± 0.9 µM and 3.5 ± 1.7 µM, respectively. The IC50 against hDfr is > 500 µM; on DfrB1 [1] it was 110 ± 10 µM. Moreover, on hDfr, the “inhibition of hDfr (in words)” value is “no inhibition”.
Take `O=C(O)c1ccc2[nH]c(-c3ccc(OC/C=C/COc4ccc(-c5nc6cc(C(=O)O)ccc6[nH]5)cc4)cc3)nc2c1` [Compound 10]: on hDfr, the IC50 was > 400 µM and the “inhibition of hDfr (in words)” value is reported as “did not inhibit”. On DfrB1 [1], this compound came in with a Ki of 2.8 ± 0.8 µM and a half-inhibitory concentration (IC50) of 90 ± 20 µM.
On to `O=C(O)c1ccc2[nH]c(-c3ccc(OCc4ccc(COc5ccc(-c6nc7cc(C(=O)O)ccc7[nH]6)cc5)cc4)cc3)nc2c1` [Compound 11], for which, at hDfr, the half-inhibitory concentration (IC50) is > 100 µM and the “inhibition of hDfr (in words)” value is reported as “did not inhibit”. Also, in series [2], the solubility is ≤ 100 µM. The same compound registered a Ki on DfrB1 [1] of 6.1 µM.
As to `O=C(O)c1ccc(OCCCCCCOc2ccc(C(=O)O)cc2)cc1` [Compound 12], on DfrB1 [1], the IC50 was > 500 µM.
On the same count and under the same terms, next, `O=C(O)c1ccc(OCCCCCCCCCCCCOc2ccc(C(=O)O)cc2)cc1` [Compound 15]: > 250 µM.
As for `O=C(O)Cc1ccc(OCCCCCCOc2ccc(CC(=O)O)cc2)cc1` [Compound 16], on DfrB1 [1], the half-inhibitory concentration (IC50) was > 500 µM and the “inhibition of DfrB1 (in words)” value is reported as “No inhibition was observed”.
Turning to `O=C(O)CCc1ccc(OCCCCOc2ccc(CCC(=O)O)cc2)cc1` [Compound 17], on DfrB1 [1], the half-maximal inhibitory concentration (IC50) was > 200 µM and the “inhibition of DfrB1 (in words)” value is recorded as “No inhibition was observed”.
The matching figures for `O=C(O)c1ccc2cc(-c3ccc(OCCCCCCCCOc4ccc(-c5ccc6cc(C(=O)O)ccc6c5)cc4)cc3)ccc2c1` [Compound 18]: > 200 µM and “abolished inhibition”.
On to `O=C(O)c1ccc2[nH]c(-c3cccc(OCC(O)COc4cccc(-c5nc6cc(C(=O)O)ccc6[nH]5)c4)c3)nc2c1` [Compound 19], for which the concentration for half-maximal inhibition (IC50) on hDfr is > 500 µM. For the same compound, at DfrB1 [1], the inhibition constant (Ki) was found to be 12 ± 3 µM, 400 ± 100 µM corresponded to half-maximal inhibition (IC50) and the “fold change of DfrB1 Ki relative to 1” value is recorded as 3 fold.
As to `O=C(O)c1ccc2nc(-c3ccc(OCCC(O)COc4ccc(-c5nc6ccc(C(=O)O)cc6[nH]5)cc4Br)c(Br)c3)[nH]c2c1` (stereo not shown) [Compound 20b], the inhibitory constant (Ki) on DfrB4 came to 3.7 ± 0.7 µM; on DfrB1 [1] it was 2.6 ± 0.7 µM. Further, the figures for the IC50 at hDfr and against DfrB1 [1] were > 400 µM and 80 ± 20 µM, respectively.
As for `O=C(O)c1ccc2nc(-c3ccc(OCCCOc4ccc(-c5nc6ccc(C(=O)O)cc6[nH]5)cc4Br)c(Br)c3)[nH]c2c1` [Compound 21], the concentration for half-maximal inhibition (IC50) was > 400 µM against hDfr and 60 ± 20 µM on DfrB1 [1]. This compound also gave a Ki at DfrB1 [1] of 1.7 ± 0.6 µM.
Consider `O=C(O)c1ccc2nc(-c3ccc(OCC(COc4ccc(-c5nc6ccc(C(=O)O)cc6[nH]5)cc4)(COc4ccc(-c5nc6ccc(C(=O)O)cc6[nH]5)cc4)COc4ccc(-c5nc6ccc(C(=O)O)cc6[nH]5)cc4)cc3)[nH]c2c1` [Compound 31], for which the Ki on DfrB4 is 1.9 ± 0.5 µM. In addition, on DfrB1 [1], affinity was put at a Ki of 1.1 ± 0.3 µM, the “fold lower DfrB1 Ki than the best inhibitors” value is on record as 2- to 12 fold and the Hill coefficient amounted to 1.1 ± 0.4.
Regarding `O=C(O)c1ccc2[nH]c(-c3ccc(OCc4ccccc4COc4ccc(-c5nc6cc(C(=O)O)ccc6[nH]5)cc4)cc3)nc2c1` [Compound 33], the affinity on DfrB4, expressed as Ki, was 11 ± 1.3 µM. The “inhibition of hDfr (in words)” value against hDfr is given as “no inhibition”. Besides, at DfrB1 [1], the Ki was 7.4 ± 2.7 µM, the Hill coefficient is reported as 1.1 ± 0.1 and the “fold change of DfrB1 Ki relative to 1” value stood at 2 fold. The “mode of inhibition (Dixon plot)” value at DfrB1 [1] (varying NADPH, saturating DHF, with respect to NADPH binding) is given as “competitive”.
As for `Nc1nc(=O)c2c([nH]1)NCC(CNc1ccc(C(=O)N[C@@H](CCC(=O)O)C(=O)O)cc1)=N2` [DHF, dihydrofolate], the Kd on apo-DfrB1 was 120 µM.
On to `NC(=O)C1=CN([C@@H]2O[C@H](COP(=O)(O)OP(=O)(O)OC[C@H]3O[C@@H](n4cnc5c(N)ncnc54)[C@H](OP(=O)(O)O)[C@@H]3O)[C@@H](O)[C@H]2O)C=CC1` [NADPH], for which the Michaelis-Menten constant (Km) at DfrB4 (DfrB4 substrate KM) was 2800 ± 600 nM; at DfrB1 [3] it was 1600 ± 20 nM. The Kd on apo-DfrB1 is 2.5 µM.
As for `COc1cc(Cc2cnc(N)nc2N)cc(OC)c1OC` [TMP, Trimethoprim, reference compound], the values for the inhibition constant Ki at DfrB4 and on DfrB1 [1] were 550 µM and 600 µM, respectively. Moreover, the “TMP resistance conferred by DfrB4 expression” value with E. coli expressing DfrB4 was “complete resistance”.
